A selection: hits, their analogues and other compounds. The true share with any hit is near 2.5%.
Jurkat viability – cytotoxicity toward Jurkat T cells, primary screen, cytotoxicity control, cell-based, Jurkat E6.1, 60K MLSMR library | Jurkat E6.1 viability, ATP luminescence, 48 h | inhibition, % at 4 µM | 56,000 compounds, 1.2% hits | AID 463, 2006;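 active = inhibition above the mean inhibition of all tested compounds plus 3 SD, cut at about 28% in these data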
AP ELISA ortho – alternative complement pathway inhibitors, primary screen, biochemical, ELISA, human serum, orthogonally pooled compounds; LPS-coated ELISA, C3 deposition; tested in compound mixtures; inhibition, % at 5 µM; 62,000 compounds, 0.08% hits;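 active = inhibition above 30% in each of the two pooled mixtures holding the compound, so the lower value exceeds 30%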;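 also: 0% = serum in Mg-EGTA without compound and 100% = EDTA serum blank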
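Test system: human serum alternative complement pathway, C3 deposition on LPS-coated wells; also added: Plate-bound LPS; doses: 5 µM per compound in ten-compound mixtures; schedule: 1 h at 37 °C; detection: Anti-C3 ELISA, OD 450 nm; evaluation: percent inhibition of C3 deposition onto LPS; repeats: two pool placements per compound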
HER2 expr 66K – inhibitors of Her2 protein expression, primary screen, SKBR-3 cells, AlphaScreen, 66K library. Receptor tyrosine-protein kinase erbB-2 (Homo sapiens), P04626. SKBR-3 HER2 protein level, 18-24 h; stronger effect = lower value. HER2 level % of control, % at 10 µM. 65,000 compounds, 0.69% hits;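 active = HER2 level under 5% of the carrier-only control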;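 also: 100% = DMSO carrier and 0% = 500 nM PU-H71 HSP90 inhibitor; lower value means stronger loss of Her2 protein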
Hsp90 block – tumor Hsp90 inhibitors, primary screen, cell lysate, fluorescence polarization, NCI-N417 lysate; Cy3B-geldanamycin FP displacement; inhibition, % at 30 µM; 64,000 compounds, 0.35% hits;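 active = inhibition above 50%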;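 also: 0% = tracer plus lysate wells and 100% = tracer alone without lysate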
JNK3 blocker – JNK3 kinase activity inhibitors, primary screen, biochemical, human, purified enzyme. HTS. inhibition, % at 8 µM. 60,000 compounds, 0.61% hits; in the data active = inhibition above about 17%;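 also: 0% = DMSO and 100% = reference inhibitor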
Target sequence (P53779 whole entry, looked up): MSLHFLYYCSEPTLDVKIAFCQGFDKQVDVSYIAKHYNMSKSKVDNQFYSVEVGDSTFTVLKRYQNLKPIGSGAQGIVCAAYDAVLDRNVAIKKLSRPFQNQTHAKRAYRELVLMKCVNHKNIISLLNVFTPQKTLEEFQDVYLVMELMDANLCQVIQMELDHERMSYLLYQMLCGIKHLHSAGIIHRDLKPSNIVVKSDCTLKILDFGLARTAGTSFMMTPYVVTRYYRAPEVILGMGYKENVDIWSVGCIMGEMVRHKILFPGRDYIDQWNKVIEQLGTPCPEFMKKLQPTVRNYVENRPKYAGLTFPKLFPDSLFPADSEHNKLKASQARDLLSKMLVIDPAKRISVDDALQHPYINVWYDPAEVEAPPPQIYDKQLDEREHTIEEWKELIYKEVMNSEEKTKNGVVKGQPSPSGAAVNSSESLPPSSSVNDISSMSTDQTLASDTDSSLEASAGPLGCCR
HEK293 NFkB inh – inhibitors of PMA/ionomycin-induced NF-kB reporter, primary screen, antigen receptor NF-kB inhibitor project, cell-based, HEK-293 luciferase reporter, luminescence | HEK-293 NF-kB luciferase reporter | inhibition, % at 3 µM | AID 465, 2006 | 62,000 compounds, 0.21% hits;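 active = inhibition above the mean of all tested compounds plus 3 SD, cut at about 40% in these data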;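 also: 0% = stimulated DMSO wells and 100% = 10 µM reference inhibitor 5653914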
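Reagent: PMA plus ionomycin mix as NF-kB-activating stimulus. Assay system: NF-kB luciferase reporter HEK-293 cells. Technique: luminescence from luciferase substrate reagent. Incubation: 1 h compound pre-incubation, 16 h PMA/ionomycin at 37 °C. Benchmarks: DMSO only as uninhibited control, 10 µM reference inhibitor as full inhibition. Repeats: tested once.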
The depositor's hits bear a star; nt = no result shown.

SMILES | Jurkat viability | AP ELISA ortho | HER2 expr 66K | Hsp90 block | JNK3 blocker | HEK293 NFkB inh
Cn1nc(CC(=O)N2CCN(c3ccccc3)CC2)c2ccccc2c1=O | 0.0 | -6.3 | 143.3 | -2.2 | -3.1 | -2.1
CCOc1ccc(CNc2ccc3c(c2)ncn3C)cc1 | 2.4 | -5.2 | -17.4* | -5.8 | -7.5 | 6.9
COc1cc(NC(C)CCCNC(C)C)c2ncccc2c1OC (stereo unspecified) | nt | nt | nt | 36.0 | nt | nt
c1ccc2c(c1)[nH]c1c(N3CCSCC3)ncnc12 | nt | nt | 87.3 | -5.9 | -8.7 | nt
O=C(CSc1ccc2nnc(-c3cccnc3)n2n1)NCc1ccc2c(c1)OCO2 | -1.6 | 0.2 | -16.9* | -3.3 | 3.4 | 6.2
c1ccc2nc3c(nc2c1)[nH]c1ccccc13 | 8.0 | 7.4 | 64.8 | -3.7 | 55.3* | -32.2
CCN(CC)CCCNc1cc(OC)c(Nc2ccccc2)c2cccnc12 | nt | nt | nt | 129.5* | nt | nt
CCOC(=O)N1CCN(c2c(NCc3cccs3)c(=O)c2=O)CC1 | 36.7* | 11.1 | 52.9 | -5.8 | -2.9 | 10.3
O=S(=O)(CC(CN1CCCC1)N1CCCC1)c1ccc2ccccc2c1 (stereo unspecified) | 7.5 | -3.5 | -12.8* | -10.7 | 2.6 | 31.8
Cc1cc2nnc(SC(C)C#N)n2c2ccccc12 (stereo unspecified) | 7.2 | 10.7 | -27.7* | -4.7 | 2.0 | -1.4
Cc1onc(-c2ccccc2Cl)c1C(=O)Nc1ccc2c(c1)OCO2 | 6.6 | 18.2 | 121.2 | 0.6 | -5.3 | 9.2
CCCN1C2=NCCN2c2cc(C)c(C)cc21 | 5.8 | 9.1 | 137.0 | 4.0 | -1.4 | 13.8
Cc1cccc(NC(=O)Cn2nnc(-c3cccs3)n2)c1C | -0.7 | -24.8 | 113.8 | 53.8* | -3.7 | 11.0
COc1ccccc1-n1cnc2cc(NCc3ccco3)ccc21 | 57.5* | -9.4 | 68.6 | -9.3 | 1.0 | 25.6
COc1ccc(CCN2CCC(Nc3nc4ccccc4n3Cc3ccc(F)cc3)CC2)cc1 | nt | -17.8 | -11.3* | -0.9 | 0.3 | nt
CCOC(=O)CSC1=C(C#N)C(c2ccc(Cl)cc2)CC(=O)N1 (stereo unspecified) | 2.4 | 7.3 | 52.5 | -3.3 | -6.5 | 4.4
CSc1nc2nc3c(c(=O)n2[nH]1)CN(Cc1ccccc1)CC3 | 101.7* | 1.1 | 97.7 | 0.4 | 2.8 | 10.9
CCOC(=O)c1c(-c2ccccc2)[nH]c2ccc(O)cc12 | 0.9 | -13.2 | 107.2 | -3.8 | 42.2* | -11.1
CCn1ncc(C2=NOC(C(=O)NCc3ccccc3)C2)c1C (stereo unspecified) | 93.3* | 4.6 | 60.3 | -2.8 | 2.1 | 21.4
NC/C=C\C(=O)O | nt | nt | nt | 0.4 | nt | nt
COc1cccc(C(=O)NC2CC3CCCC(C2)N3CC(=O)Nc2ccccc2)c1 (stereo unspecified) | 2.0 | nt | 95.1 | 94.9* | 0.9 | 0.4
Cn1nc(CC(=O)Nc2ccc3c(c2)OCCO3)c2ccccc2c1=O | 94.7* | 9.1 | 80.3 | -0.5 | 4.4 | 32.3
FC(F)(F)c1cc(CO[C@H]2CCCN[C@H]2c2ccccc2)cc(C(F)(F)F)c1 | nt | nt | nt | -3.4 | nt | nt
COc1cccc(C2=NOC(C(=O)NCc3ccccc3)C2)c1 (stereo unspecified) | 3.3 | 12.0 | 85.7 | -0.9 | 7.5 | -6.7
COc1ccc2c(c1)c(CC(=O)N1CCOCC1)c(C)n2C(=O)c1ccc(Cl)cc1 | nt | nt | nt | -3.4 | nt | nt
SMILES | Jurkat viability | AP ELISA ortho | HER2 expr 66K | Hsp90 block | JNK3 blocker | HEK293 NFkB inh
Cc1ccccc1NCc1ccccc1O | -0.5 | 15.3 | 59.3 | 1.3 | -16.0 | 23.1
O=C1CC(N(Cc2ccco2)C(=O)Nc2ccc(F)cc2)C(=O)N1c1ccc(F)cc1 (stereo unspecified) | -2.7 | -1.0 | 70.2 | -1.6 | -0.4 | 21.8
COc1ccccc1NC(=O)Cc1nn(C)c(=O)c2ccccc12 | 57.6* | 25.2 | 78.0 | -3.9 | 1.2 | 27.6
CCC(C)NC(=O)c1cnn2c1NC(c1ccc3c(c1)OCO3)CC2C(F)(F)F (stereo unspecified) | -0.8 | 11.4 | -28.9* | 0.5 | -0.3 | 18.7
CC(C)(C)C(=O)c1sc(Nc2ccccc2)nc1N | -3.7 | -8.0 | 93.2 | -2.4 | 7.0 | -48.5
CCOc1nc(Nc2ccc(-c3nc4ccccc4o3)cc2)nc(N2CCOCC2)n1 | 2.0 | 5.7 | 60.9 | 1.8 | -7.7 | 11.5
Cc1cc(C(=O)CSc2nnnn2C)c(C)n1-c1ccc2c(c1)OCCO2 | 3.4 | -9.6 | 107.6 | -5.2 | -6.3 | 6.4
O=C(O)CCC/C=C\C[C@@H]1[C@@H](/C=C/[C@H](O)C2Cc3ccccc3C2)[C@@H](F)C[C@@H]1O | nt | nt | nt | 0.4 | nt | nt
CNC(=O)N(C1=NCC(C)(C)S1)c1ccc(F)c(Cl)c1 | 48.6* | 13.6 | 67.3 | 0.7 | -1.2 | 8.9
CCOC(=O)C(NC(C)=O)(N1CCc2ccccc2C1)C(F)(F)F (stereo unspecified) | 4.6 | 9.2 | -17.5* | -0.1 | 1.5 | 15.8
O=C(CSc1oc(-c2ccc(F)cc2)nc1S(=O)(=O)c1ccccc1)NCC1CCCO1 (stereo unspecified) | nt | 9.4 | 108.8 | nt | nt | 17.4
Nc1nc(-c2ccccc2)cc(N2CCCCC2)n1 | 78.2* | -10.6 | 67.3 | -5.2 | -1.6 | 29.2
CCOC(=O)c1n[nH]c2ccccc12 | nt | nt | 121.0 | -3.8 | 37.8* | nt
CCC(=O)N1CCN(c2ccccc2NC(=O)COc2cc(C)ccc2C(C)C)CC1 | 2.8 | -5.9 | 114.7 | 2.3 | 1.0 | 19.5
O=C(Cn1ncc2c(=O)oc3ccccc3c21)Nc1nc2ccccc2s1 | 5.2 | 3.2 | 71.5 | -1.1 | -1.5 | 6.8
O=C(CCC1CCCCC1)N1CCN(Cc2ccc3c(c2)OCO3)CC1 | 11.7 | -10.1 | 63.9 | 1.4 | 8.3 | 9.8
COc1ccc(-c2csc(N(CCCN(C)C)C(=O)c3cccs3)n2)cc1 | 1.4 | 7.6 | 91.1 | -1.4 | 11.1 | 0.8
Cc1ccc(O)c(C(=O)c2cnc3c(c2)CN(CCC(C)C)C(=O)N3)c1 | -0.1 | -2.6 | 88.3 | -7.3 | 4.2 | 12.3
CC1=NC(C(F)(F)F)(C(F)(F)F)C2=C(CC(C)(C)CC2=O)N1Cc1ccco1 | -4.4 | -1.8 | 119.7 | -1.4 | 2.3 | 11.7
NC(=O)c1cc[n+](CC2=C(C(=O)O)N3C(=O)[C@@H](NC(=O)[C@@H](c4ccccc4)S(=O)(=O)[O-])[C@H]3SC2)cc1 | nt | nt | nt | 1.5 | nt | nt
Cc1cc(-n2c(C)cc(C(=O)CSc3nnc4sc5ccccc5n34)c2C)no1 | 3.6 | -14.1 | 111.7 | -3.2 | 0.0 | 19.8
N[C@H](CCC(=O)NCS(=O)(=O)O)C(=O)O | nt | nt | nt | 1.2 | nt | nt
COc1ccc(-c2nnc(-c3ccc(Br)o3)o2)cc1OC | -6.8 | 6.6 | 187.7 | -0.6 | 25.4* | 2.6
O=C(CCCC(=O)N1CCc2ccccc21)N1CCc2ccccc21 | -3.4 | 14.2 | 106.0 | -6.6 | -2.5 | 4.0
